The list is not random: actives were taken first. Their share in the collection is about 2.3%.
TRPC4 PAM – allosteric potentiators of mouse TRPC4 channel; Q9QUQ5; B-score at 10 µM; 310,000 tested, 0.42% active; HEK293 TRPC4beta/mu-opioid, DAMGO EC20, Fluo-4 Ca2+ flux; stronger effect = higher value;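 active means B-score of calcium response area above 5 SD of library B-scores, with initial fluorescence ratio within 5 SD of library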
Target sequence (Q9QUQ5 whole entry, looked up): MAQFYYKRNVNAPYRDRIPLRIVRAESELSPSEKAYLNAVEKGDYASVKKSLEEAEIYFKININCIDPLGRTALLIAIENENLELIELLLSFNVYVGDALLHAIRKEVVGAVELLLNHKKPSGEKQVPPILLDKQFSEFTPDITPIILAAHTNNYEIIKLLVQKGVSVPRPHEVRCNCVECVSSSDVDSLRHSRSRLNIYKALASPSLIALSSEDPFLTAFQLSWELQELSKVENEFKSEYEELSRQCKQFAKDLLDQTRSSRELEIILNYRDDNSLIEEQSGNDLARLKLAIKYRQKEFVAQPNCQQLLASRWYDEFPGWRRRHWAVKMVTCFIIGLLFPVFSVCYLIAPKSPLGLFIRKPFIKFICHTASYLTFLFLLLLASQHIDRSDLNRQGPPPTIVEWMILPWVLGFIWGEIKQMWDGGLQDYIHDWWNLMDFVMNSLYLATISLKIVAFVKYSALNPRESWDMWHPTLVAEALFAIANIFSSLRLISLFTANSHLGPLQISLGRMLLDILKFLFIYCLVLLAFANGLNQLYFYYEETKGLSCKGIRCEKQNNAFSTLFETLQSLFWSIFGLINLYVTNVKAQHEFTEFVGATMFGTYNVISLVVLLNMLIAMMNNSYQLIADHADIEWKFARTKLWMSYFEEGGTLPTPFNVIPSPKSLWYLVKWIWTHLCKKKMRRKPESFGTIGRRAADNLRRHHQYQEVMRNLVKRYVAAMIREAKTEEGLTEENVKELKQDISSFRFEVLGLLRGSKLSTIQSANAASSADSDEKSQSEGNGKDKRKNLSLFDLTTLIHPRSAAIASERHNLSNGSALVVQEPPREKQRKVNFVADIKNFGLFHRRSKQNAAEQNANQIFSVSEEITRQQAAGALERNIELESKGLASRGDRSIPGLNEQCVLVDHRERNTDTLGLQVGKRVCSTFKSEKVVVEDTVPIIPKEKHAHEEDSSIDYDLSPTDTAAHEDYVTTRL
TRPC4 agonist – activators of mouse TRPC4 channel. Q9QUQ5. HEK293 TRPC4beta/mu-opioid, Fluo4 calcium fluorescence; stronger effect = higher value. B-score at 10 µM. 310,000 tested, 0.49% active;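 active means B-score above 5 SD of library B-scores, and initial fluorescence ratio not above library mean plus 5 SD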;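 further: positive B-score marks a calcium rise read as TRPC4 activation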
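Material: TRPC4beta and mu-opioid receptor HEK293 stable cells | Incubation: 45 min room-temperature Fluo4 loading, 110 s read | Detection: Kinetic Fluo4 calcium fluorescence | Measure: Integrated baseline-normalised fluorescence ratio, converted to per-well B score | Benchmarks: Low control buffer alone, high control maximal DAMGO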
TRPC6 inhibitor – inhibitors of mouse TRPC6 channel. Q61143. HEK293-TRPC6, membrane potential dye, ACh-evoked depolarization; stronger effect = lower value. B-score at 10 µM. 310,000 tested, 1.1% active. AID 2553;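 active means B-score under library mean minus 3 SD, initial fluorescence not abnormally high, positive integrated signal ratio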;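 further: B-score derived from integrated fluorescence ratio over the kinetic read; more negative B-score means stronger inhibition of depolarization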
TRPC4 inh – TRPC4 (mouse) channel inhibition | HEK293 TRPC4beta/mu-opioid, DAMGO-evoked Fluo4 calcium flux; stronger effect = lower value | B-score at 10 µM | 300,000 tested, 0.39% active;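 active means B-score over 3 SD under the library average, no early fluorescence shift, positive overall ratio signal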
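Assay system – HEK293 line stably carrying TRPC4beta and mu-opioid receptor · Doses – single dose · Detection – Fluo4 calcium-dye fluorescence, kinetic read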
TRPC6 act – activators of mouse TRPC6 channel; AID 2550; HEK293-TRPC6 membrane potential dye fluorescence; stronger effect = higher value; 310,000 tested, 0.13% active; B-score at 10 µM; Q61143;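 active means B-score of the integrated fluorescence ratio above library mean plus 3 SD, and starting fluorescence ratio within library mean plus 5 SD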;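 further: higher score means more depolarization so channel activation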
Of the large screens only hits and unclear results are named; the others gave an inactive call.

CCOC(=O)C1(CCOc2ccccc2)CCN(Cc2cccc(-n3cccn3)c2)CC1	TRPC4 agonist 98
O=C(CN(Cc1ccc(F)cc1)C(=O)CCC(=O)Nc1nccs1)NCc1ccccc1	none
CCN(Cc1ccccc1)S(=O)(=O)c1ccc(C(=O)N(CCCN(C)C)c2nc3cc4c(cc3s2)OCCO4)cc1	none
COc1cccc(CN(C)C(=O)Cc2ccc(OC)c(S(=O)(=O)N3CCOCC3)c2)c1	none
O=[N+]([O-])c1ccc(Cl)c(NC2=NCCCCC2)c1	none
CC(NC(=S)Nc1ccc(F)cc1)C(c1cccs1)N1CCOCC1 (stereo not drawn)	none
O=C(NCCN1CCOCC1)c1ccc2c(c1)N(Cc1ccc(F)cc1)C(=O)CS2	TRPC4 inh -7
CCCN1CCC(=O)N([C@H](CSc2ccc(OC)cc2)Cc2ccccc2)CC1	none
O=C1C(=O)N(c2ccccn2)C(c2cccc([N+](=O)[O-])c2)/C1=C(/O)c1ccc(Br)cc1 (stereo not drawn)	none
COc1ccc(NC(=O)Cn2nnc(-c3ccccc3NS(=O)(=O)c3ccccc3)n2)cc1	none
CCC(=O)c1ccc(OCC(=O)Nc2cc(S(=O)(=O)N3CCCCC3)ccc2N2CCN(CC)CC2)cc1	none
COc1ccc(Nc2c(-c3ccc(C)cc3)nc3cnccn23)cc1	none
COCCn1c(SCC(=O)c2ccccc2)nc2ccccc2c1=O	TRPC4 inh -7
CCn1c(=O)c(C(=O)NNC(=O)c2ccccc2Cl)c(O)c2ccccc21	TRPC4 agonist 51
CN1CCN(c2ccc(Cl)cc2NC(=O)CC2OC(=O)c3ccccc32)CC1 (stereo not drawn)	TRPC4 PAM 23
CC1CCC(NC(=O)CCn2ccc3cc(S(=O)(=O)N4CCCC4)ccc32)CC1 (stereo not drawn)	none
CN(C)C1(CNC(=O)CC(NC(=O)c2ccccc2Cl)c2ccccc2)CCCCC1 (stereo not drawn)	TRPC4 agonist 44, TRPC4 inh -7
CSc1nc(NCCCN(C)C)c2c3c(sc2n1)CN(C)CC3	TRPC6 inhibitor -7.8
CCC(=O)Nc1nc2ccccc2n1CCN(CC)CC	TRPC4 PAM 11
O=S(=O)(c1cc(Cl)c(Cl)cc1Cl)N1CCN2CCCC2C1 (stereo not drawn)	TRPC4 agonist 67
CN1CCN(NC(=O)c2cccc(Br)c2)CC1	TRPC4 PAM 19
CCOc1ccc(CN2CCN(c3cc(C)nc4c5c(C)cc(C)nc5nn34)CC2)cc1	TRPC4 agonist 50
CC(=O)c1ccc(N2CCN(CC(O)COC(c3ccccc3)c3ccccc3C)CC2)cc1 (stereo not drawn)	TRPC4 PAM 12
O=C(N/N=C\c1ccc(Cl)s1)C1COc2ccccc2O1 (stereo not drawn)	TRPC4 agonist 70
CCCN(CCC)CCCNC(=O)CS(=O)Cc1nc(-c2ccc(OC)c(OC)c2)oc1C (stereo not drawn)	TRPC4 agonist 64
CC(=O)Nc1ccc(S(=O)(=O)NCCC(=O)Nc2cccc(Cl)c2)cc1	none
CC1CCCN(CCCNS(=O)(=O)c2cc(Br)cc3c2N(C(=O)C2CC2)CC3)C1 (stereo not drawn)	TRPC4 agonist 73
CCOC(=O)C(=NC1CCS(=O)(=O)C1)NNc1ccccc1Cl (stereo not drawn)	TRPC4 PAM 47
O=C(NC(=S)N1CCN(c2ccc([N+](=O)[O-])cc2Cl)CC1)c1ccco1	TRPC4 PAM 12
Cc1oc(-c2ccc(Cl)cc2)nc1CS(=O)CC(=O)NCCCN(C)C1CCCCC1 (stereo not drawn)	TRPC4 PAM 16
Cc1cc(OCCCCCn2ccnc2)cc(C)c1Cl	TRPC4 agonist 75
CCC(=O)N/C(N)=N/c1nc(C)c2cc(OC)ccc2n1	TRPC4 inh -7
O=[N+]([O-])c1cc(CSC2=NCCN2)ccc1O	none
CC(C)(C)c1cc(C(=O)NCc2cc(F)cc3c2OCOC3)n(Cc2ccccc2)n1	TRPC4 PAM 13
C=C1CCN([C@@H](Cc2ccccc2)C(=O)NCc2ccc(Cl)cc2)S(=O)(=O)c2ccccc21	none
CN(C)CCCN(C(=O)c1nc2ccccc2s1)c1nc2ccc(F)cc2s1	none
COc1ccc(NC(=O)c2ccc(N3CCOCC3)nc2)cc1	none
COc1ccc(N2CCN(C3CCCCC3NS(=O)(=O)c3ccc(Cl)cc3)CC2)cc1 (stereo not drawn)	TRPC4 PAM 15
c1ccc(-c2cnc(SCCN3CCOCC3)n2CC2CCCO2)cc1 (stereo not drawn)	TRPC4 inh -5
COc1ccc(C(C)(C)C)cc1NC(=O)Cn1cnnn1	none
CNc1nc(N2CCc3ccccc32)ncc1F	TRPC4 PAM 47
O=C1CCN(CCc2ccccc2)CCN1[C@H](COc1ccccc1)Cc1ccccc1	TRPC4 agonist 67 (no result: TRPC4 inh)
CC(=O)N1CCN(Cc2nc(C(c3ccccc3)c3ccccc3)no2)CC1	none
CCc1nnc(NC(=O)CSc2nnc(CCc3nc4ccccc4[nH]3)n2C)s1	none
CCCCCCCOC(=O)C[N+](C)(C)CCOC1CC2CCC1(C)C2(C)C (stereo not drawn)	none
Cc1c(C)n(Cc2ccccc2)c2ccc(C(=O)NCCN3CCOCC3)cc12	none
Cc1ccc(F)cc1NC(=O)CN1CCN(Cc2ccccc2)CC1	none
Oc1cccc(/C=N/N(Cc2ccccc2)c2ccccc2)c1	none
COc1ccc(-n2nc(C(=O)NCC(=O)NCCCN3CC(C)CC(C)C3)c3ccccc3c2=O)cc1Cl (stereo not drawn)	TRPC4 agonist 128
COc1ccc2nc(C)cc(SCC(=O)NNC(=O)COc3ccc(C)cc3)c2c1	none
O=C(CC12CC3CC(CC(C3)C1)C2)NCC(=O)N1CCc2ccccc2C1	none
c1ccc(Nc2nc(Nc3ccccc3)nc(N3CCNCC3)n2)cc1	TRPC4 agonist 146
CC(=Nc1ccc(C)c(C)c1)C1=C(O)CSC1=O	none
Cc1cc(-c2ccccc2)nc(N2CCN(c3ccccn3)CC2)n1	none
CC12CCC(C1)C(C)(C)C2OC(=O)c1ccccc1C(=O)O (stereo not drawn)	none
O=C1CCC(=O)N1c1ccc(NC2CCN(Cc3ccccc3)CC2)c([N+](=O)[O-])c1	TRPC4 agonist 83
Fc1cccc(Cl)c1CN1CCN(c2nc3ccccc3s2)CC1	none
N#CC1(CCCN2CCCCC2)c2ccccc2CCc2ccccc21	none
O=[N+]([O-])c1cc(S(=O)(=O)NC2=NCCCCC2)ccc1NCC1CCCCC1	none
COC(=O)c1ccc(CSc2nc3ccccc3c(=O)n2C)o1	none
COCC1CCN(Cc2cn(-c3ccccc3F)nc2-c2cc(C)sc2C)CC1	TRPC4 agonist 96
Cc1ccc(C(=O)NCCC(=O)N2CCCC2)cc1	none
Cc1ccc(C)c(OCCCCCn2ccnc2)c1	TRPC4 agonist 169
C#CCOCCOCCOCCNc1nc(N2CCN(C(=O)C([C@@H](C)CC)n3cc(C(N)COC(=O)C(F)(F)F)nn3)CC2)nc(N2CCN(C(=O)[C@H](Cc3cc4ccccc4[nH]3)n3cc(C(N)CO)nn3)CC2)n1 (stereo partly drawn)	TRPC4 agonist 57, TRPC4 inh -6

Assay outcomes (PubChem BioAssay)
